According to ChEMBL document CHEMBL4513216, “Probing the Open Global Health Chemical Diversity Library for Multistage-Active Starting Points for Next-Generation Antimalarials” (ACS Infect Dis, 2020):

Assay: Toxicity liver stage against HepG2, at 10uM
Assay type: cell-based
Design: test concentration 10 uM, cell line HepG2-A16-CD81EGFP
Conditions: human, HepG2-A16-CD81EGFP cells; read-out: INHIBITION
Method in brief: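 Uninfected HepG2-A16-CD81EGFP cells, 3 × 10^3 per well, 1536-well, plated on prespotted compound at 10 μM final, parasite-free screening media added to match infected plates; puromycin 10 μM positive, DMSO 0.5% negative; run in parallel with 48 h PbLuc assay at 37 °C, 5% CO2; viability by CellTiter-Glo luminescence, normalized to controls.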

Compound | cytotoxicity at 10 µM [%]
FC(F)(F)c1ccc(CNC[C@H]2COCc3nc4cccnc4n32)cc1 | 8.04
COc1ccccc1-c1nnc([C@H]2CCN(C(C)=O)C2)o1 | 4.71
O=C(Cc1noc(C(=O)NCC2CC2)n1)Nc1cccc(C(F)(F)F)c1 | 8.13
COCCn1cnc2ccc(NC(=O)C(C)C)cc2c1=O | -9.46
Cc1ccoc1C(=O)N1CCCc2c(c(=O)n(C)n2C)C1 | 11.7
COCc1nnn2c1CN(C(=O)c1c[nH]cn1)CCC2 | 2.02
COCc1nn(C)c2c1CN(C(=O)c1ccno1)CC2 | 12.7
O=C([C@@H]1CC[C@@H]2[C@@H](CCN2c2ncccn2)O1)N1CCCO1 | 8.79
CCn1ncc2c1C(COC)CN(Cc1ccco1)C2 (stereo not drawn) | 7.1
O=C([C@H]1CCCO1)N1CCc2ncnc(C3CC3)c2CC1 | 4.79
Cc1nnc2ccc(N3CCC(C(=O)Nc4nccs4)CC3)nn12 | 3.89
CCOc1ccc(NC(C)=O)cc1S(=O)(=O)Nc1nccs1 | -8.2
Cc1ocnc1C(=O)N(C)[C@@H]1CCC[C@@H](N2CCCC2)[C@@H]1O | -3.7
Cc1cc(N(C)C)nc(C2COCCN2Cc2csc(C)n2)n1 (stereo not drawn) | 1.75
Cc1cc(C(=O)NCc2ccc(-c3n[nH]cc3C(=O)N(C)C)cc2)on1 | 4.29
Cc1cc(-c2cnc(NC3CC3)nc2-c2ccc(C)o2)on1 | 2.26
Cc1noc(C)c1CNCC1CNc2ccnn2C1 (stereo not drawn) | -2.72
Cc1csc(CCNc2ccc(C#N)cc2F)n1 | 2.17
CN(C)c1ccccc1CN1CCCCC1CNS(C)(=O)=O (stereo not drawn) | 0.212
COc1ccc(COCC(=O)N2CCC(c3nncn3C)CC2)cc1 | 4.9
Cn1cnnc1C1CCN(C(=O)COCc2ccccc2Cl)CC1 | -6.07
Cc1csc(CNC(=O)NCC(O)c2ccc(F)c(F)c2)n1 (stereo not drawn) | 2.51

Compound | cytotoxicity at 10 µM [%]
CCC(C)C(=O)NCc1cccc(OCCN(C)C2CCOCC2)c1 (stereo not drawn) | -0.114
CSCCNC(=O)c1cc(Br)cn1C(C)C | -1.16
CC(C)C1CN(C(=O)c2ccc3nccnc3c2)CCS1 (stereo not drawn) | 5.02
N#Cc1ncn(CCC(=O)Nc2cccc(Cl)c2)n1 | -152
Cc1cc(NC(=O)C(C)Nc2cccc(COCc3ccco3)c2)on1 (stereo not drawn) | -2.41
COc1cc2c(cc1OC)S(=O)(=O)N(Cc1cc(C)on1)C2=O | 11.3
CCc1n[nH]c(=O)c(C(=O)N2CCSCC2)c1CC | 19.5
O=C1CCc2cc(S(=O)(=O)NC(=O)c3ccc4c(c3)OCO4)ccc2N1 | -17.8
N#Cc1ccccc1CNC(C(=O)N1CCOCC1)c1ccccc1 (stereo not drawn) | 11
Cn1c2ncccc2c(=O)n1CC(=O)NCCc1c(F)cccc1F | -5.33
Cc1cccc(NC(=O)N2CCN(Cc3nnc(C(C)C)o3)CC2)c1 | -1.02
CCCN1CCC(Nc2nc(C)ns2)CC1 | -8.92
CN(C(=O)Nc1nncs1)C1CCN(c2ccccc2Cl)C1=O (stereo not drawn) | -7.04
CCS(=O)(=O)CCNC(=O)NC(C)c1cc(C)sc1C (stereo not drawn) | -3.4
COc1cc(CN(C)Cc2ccncc2)c(SC)cc1OC | 5.54
CO[C@H]1CN(C(=O)OC(C)(C)C)CC1NCc1ccn(C)c1 (stereo partly drawn) | -45.9
CC(C)C(=O)NS(=O)(=O)c1ccc2c(c1)N(C)CCC2 | -0.447
Cc1nccn1-c1ccc(CNC(=O)c2ccc([S+](C)[O-])cc2)cn1 (stereo not drawn) | -18.1
CC(C)N1CCC(N(C)c2ccnc(N(C)C)n2)CC1 | -3.3
Cc1nonc1C(=O)N1CCc2c(ncn2CCc2ccccc2)C1 | -0.207
Cc1cc(C(=O)N2CC[C@H]3[C@H]2CCN3S(C)(=O)=O)c(C)o1 | -83.1
CCN(C)c1ncnc2c1CCN(c1ccc(C)nn1)CC2 | -94.7

Compound | cytotoxicity at 10 µM [%]
CC(=O)N1CCC2(CC1)c1ncc(-c3ccc(F)cc3)n1CCN2C | -101
O=C([C@H]1CCCO1)N1CC[C@H](O)[C@@H]1Cc1cccnc1 | -105
Cn1cc(C2COC3(CCN(C(=O)c4cnccn4)CC3)C2)cn1 (stereo not drawn) | -68.5
CC1=N[C@@]2(CC[C@@H]3CN(S(=O)(=O)CC(C)C)C[C@@H]32)C(=O)N1C | -84.6
Cn1nc(Cn2ccnc2)c2c1CN(C(=O)c1ccc[nH]1)C2 | -62.7
CCC1=N[C@@]2(CC[C@@H]3CN(C(=O)NCc4cccc(F)c4)C[C@@H]32)C(=O)N1 | -69.4
COCCCn1c(CN2CCSCC2)cnc1S(=O)(=O)C1CCCC1 | -3.89
COCCCC1(C(=O)O)CCCN(C(=O)c2ccc(Cl)cc2F)C1 (stereo not drawn) | -0.37
CC[C@H](N)C(=O)Nc1nn(CC(F)(F)F)c2cc(OC(C)C)ccc12 | -2.8
Cc1ccccc1OC1(C(=O)O)CCN(C(=O)CCc2ccco2)CC1 | 1.5
CSCCC(=O)NCc1cc2n(n1)CCCN(C1CCCCC1)C2 | 19.9
CCN(CC)CCN(C)Cc1cn(C)nc1-c1ccc2c(c1)OCCO2 | 2.95
CCS(=O)(=O)N1CCC2(CCCN(Cc3ccc(F)c(F)c3)C2=O)C1 (stereo not drawn) | 17.6
Cc1nc[nH]c1-c1nccn1CCN1CCCOC1=O | -2.32
CNc1ncc(CN(C)C(=O)c2c[nH]nc2-c2cccc(F)c2)cn1 | -4.69
CSCCNC(=O)c1coc(COc2ccc3sc(C)nc3c2)n1 | -1.51
Cc1ccc([C@@H]2CN(C(=O)c3ccccc3C)C[C@H]2N(C)C)cc1 | -8.29
CN1[C@@H](c2ccccc2)[C@@H](C(=O)NCc2ccncc2)C[C@@]1(C)C(=O)O | -40.6
CCOC(=O)c1coc(N2CCC(C(C)N3CCCC3)CC2)n1 (stereo not drawn) | -1.89
COc1ncc(CN2CCC3(CCNC(=O)CC3)CC2)cn1 | -144
O=C(NCc1cccc(C(F)(F)F)c1)C(c1cccnc1)N1CCCC1 (stereo not drawn) | 6.63
Cn1cc(CN2CC[C@@H]3[C@@H](CCC(=O)N3CC3CCNCC3)C2)cn1 | 1.73

Compound | cytotoxicity at 10 µM [%]
Cn1ccnc1CN1CCC(c2nc3ccccc3n2C)CC1 | 1.42
CN(Cc1nccn1C)C(=O)c1cccc(CCC(C)(C)O)c1 | 1.26
NC(=O)NCC(=O)N1CCCC(c2nccn2Cc2ccncc2)C1 (stereo not drawn) | 5.07
Cc1nccn1CCN(C)c1nc(-c2ccc(Cl)cc2)nc2c1CNC2 | -29.5
Cc1ncsc1CCN(C)C(=O)CN1CCCCC1=O | -14.8
CCCSCC(=O)N1CCN(c2ccc(OC)cc2)CC1C (stereo not drawn) | -166
O=C(c1cc[nH]n1)N1CCc2ncnc(NCc3ccccn3)c2CC1 | -10.5
CCN(C)C[C@@H]1CN(S(=O)(=O)c2ccc(OC)cc2)C[C@@H]1CO | 14.8
O=c1[nH]nc(CCCN2CCOCC2)n1-c1ccc(F)cc1F | 4.54
CC(=O)N1CCC(c2nccnc2Oc2ccccc2)CC1 | 3.7
COCCCNC(=O)CN(C)C(=O)c1ccc(-n2cccc2)cc1O | -13.5
OCCn1cc(CN2CCN(CCOc3ccc(F)cc3)CC2)cn1 | -11.1
OC(COCc1ccccc1)CN1CC(n2cccn2)C1 (stereo not drawn) | 1.95
Cc1nc2c(c(C)c1CC(=O)NCc1ccccc1F)c(=O)[nH]n2C | -5.52
CCNc1cc2c(nn1)CCN(C(=O)c1ccoc1)C2 | -6.9
O=C(Cc1cccc(F)c1)NCCNCc1ccc2c(c1)CCO2 | -12.5
c1ncn(CC2CCCCN2Cc2csc(C3CCCC3)n2)n1 (stereo not drawn) | -6.44
COc1c(C2CCCN2Cc2c(C)noc2C)c(C)nn1C (stereo not drawn) | 5.73
COc1ccc(CCN2CCCC(Cn3nc(C)nc3C)C2)cc1 (stereo not drawn) | -3.34
c1ccc(Cn2cc(CNC3CCc4ncnn4C3)cn2)cc1 (stereo not drawn) | -1.61
c1ccc(CCN2CCOC(Cn3cccn3)C2)nc1 (stereo not drawn) | -4.48
CCc1nc(CN2CCN(C(=O)C3CCCCC3)CC2)cs1 | 3.64

Compound | cytotoxicity at 10 µM [%]
c1cc(CN2CCOCC3(CCN(CC4CCOCC4)CC3)C2)ccn1 | -82.6
COC[C@@]12CCC[C@@H]1CN(C(=O)Cc1ccccn1)C2 | -96.7
CN(C)Cc1noc2c1CN(C(=O)c1ccncc1)CC2 | -1.28
COCCNC(=O)[C@@]12CCO[C@@H]1CCN(Cc1ccc(OC)cc1)C2 | -77.8
O=C(Cc1ccccc1F)N1C[C@@H]2COC[C@]2(COc2cccnc2)C1 | 9.29
O=c1ccc2c(n1Cc1cccnc1)CCN(C1CCOC1)CC2 (stereo not drawn) | 9.58
c1cc2c(cc1CN1C[C@@H]3COC[C@@H](N4CCCC4)[C@@H]3C1)OCO2 | 4.62
Cc1cccc(CN2CCS(=O)(=O)[C@@H]3CCN(S(C)(=O)=O)CC[C@@H]32)n1 | -3.34
CC(=O)N1CCO[C@@H]2CN(Cc3ccccc3F)C[C@@H]2C1 | -108
CN(C)C(=O)COCC1CN(Cc2ccco2)Cc2ncn(C)c21 (stereo not drawn) | -7.86
CN1C(=O)C2(CCN(C(=O)c3ccccc3)CC2)c2cc(F)ccc21 | -106
CN(C)S(=O)(=O)N1CC[C@]2(C[C@@H](OCc3ccccn3)CO2)C1 | 10.1
CN1CCN(C2COC3(CCN(c4ccc(C#N)cc4)CC3)C2)CC1 (stereo not drawn) | 8.95
Fc1ccc(CN2CCc3ncnc(C4CC4)c3CC2)cc1 | -147
Cc1noc([C@H]2C[C@@H]3CCN(c4nnc(C)s4)C[C@H]3O2)n1 | 3.55
Cc1ccc(C(=O)N2CCN3C[C@H](Oc4cccnc4)C[C@H]3C2)cn1 | 4.66
CC(C)N1CCn2c(COCC3CCOCC3)cnc2C1C (stereo not drawn) | 8.22
CC(c1ccc2c(c1)OCO2)n1cc2nc(N(C)C)[nH]cc-2c1=O (stereo not drawn) | -2.72
Cc1ccc(N(Cc2ccco2)C(=O)Cc2cc(=O)n(C)[nH]2)cc1 | -152
N#Cc1ccc(C(=O)O)nc1C=Cc1cccc(Br)c1 | 5.09
